Data: ChEMBL document CHEMBL1145465, “PhoU is a persistence switch involved in persister formation and tolerance to multiple antibiotics and stresses in Escherichia coli” (2007)

Assays:
Type in all cases: functional
Escherichia coli [1] = test: Antibacterial activity against Escherichia coli K12 containing deletion deltaphoU mutant assessed as cell count in stationary phase at 100 ug/ml after 5 hrs
Procedure, shortened: (§1)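 Wild-type W3110-derived deletion mutants were made by the Datsenko–Wanner method. Log-phase or stationary-phase cultures were exposed to ampicillin 100 μg/ml in MOPS minimal medium at pH 5.0, at 37°C without shaking. Aliquots were taken at set times, washed in saline and plated on LB for viable CFU/ml.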

Escherichia coli [2] = test: Antibacterial activity against Escherichia coli K12 PhoU wild type W3110 assessed as cell count in log phase at 100 ug/ml after 1 day
Procedure, shortened: (§2)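 Log-phase or stationary-phase cultures exposed to ampicillin 100 μg/ml in MOPS minimal medium (pH 5.0) at 37°C without shaking, for 5 h up to 10 days. Aliquots were taken at each time point, washed in saline and plated on LB plates for viable CFU/ml.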

Escherichia coli [3] = test: Antibacterial activity against Escherichia coli K12 PhoU wild type W3110 assessed as cell count in stationary phase at 100 ug/ml after 1 day; procedure, shortened: as §2
Escherichia coli [4] = test: Antibacterial activity against Escherichia coli K12 containing deletion deltaphoU mutant assessed as cell count in stationary phase at 100 ug/ml after 1 day; procedure, shortened: as §1
Escherichia coli [5] = test: Antibacterial activity against Escherichia coli K12 containing deletion deltaphoR mutant assessed as cell count in stationary phase at 100 ug/ml after 24 hrs; procedure, shortened: as §1
Escherichia coli [6] = test: Antibacterial activity against Escherichia coli K12 containing deletion deltahipA mutant assessed as cell count in stationary phase at 100 ug/ml after 24 hrs
Procedure, shortened: (§3)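 Deletion mutants were made by the Datsenko–Wanner method. Log-phase or stationary-phase cultures were exposed to ampicillin at 100 μg/ml. CFU/ml was determined at the start and after 5, 24 and 72 h of exposure.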

Escherichia coli [7] = test: Antibacterial activity against Escherichia coli K12 mutant JHU313 at 100 ug/ml after 48 hrs by disc diffusion method
Procedure, shortened: (§4)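 Kirby-Bauer disc assay: log-phase LB culture was spread on LB agar for confluent growth. 7-mm nitrocellulose discs were soaked in antibiotic at the listed concentration and placed on the agar. After 48 h at 37°C, the diameter of the inhibition zone was measured in mm.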

Escherichia coli [8] = test: Antibacterial activity against Escherichia coli K12 containing deletion deltaphoR mutant assessed as cell count in log phase at 100 ug/ml after 5 hrs; procedure, shortened: as §1
Escherichia coli [9] = test: Antibacterial activity against Escherichia coli K12 containing deletion deltaphoBR mutant assessed as cell count in log phase at 100 ug/ml after 5 hrs; procedure, shortened: as §3
Escherichia coli [10] = test: Antibacterial activity against Escherichia coli K12 PhoU wild type W3110 assessed as cell count in stationary phase at 3 ug/ml after 1 day
Procedure, shortened: (§5)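 Log-phase or stationary-phase cultures were exposed to ampicillin (100 μg/ml) or norfloxacin (3 μg/ml) in MOPS minimal medium, pH 5.0, at 37°C without shaking, for 5 h to 10 days. Aliquots were saline-washed and plated on LB for CFU/ml.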

Escherichia coli [11] = test: Antibacterial activity against Escherichia coli K12 PhoU wild type W3110 assessed as cell count in stationary phase at 3 ug/ml after 3 days; procedure, shortened: as §5
Escherichia coli [12] = test: Antibacterial activity against Escherichia coli K12 containing deletion deltaphoU mutant assessed as cell count in log phase at 3 ug/ml after 3 days
Procedure, shortened: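 Log-phase or stationary-phase cultures of the ΔphoU deletion mutant (Datsenko–Wanner construction) were exposed to norfloxacin 3 μg/ml in MOPS minimal medium, pH 5.0, at 37°C without shaking, for up to 10 days. Sampled aliquots were washed in saline and plated on LB agar for CFU/ml.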

Escherichia coli [13] = test: Antibacterial activity against Escherichia coli K12 PhoU wild type W3110 assessed as cell count in log phase at 3 ug/ml after 5 days; procedure, shortened: as §5
Escherichia coli [14] = test: Antibacterial activity against Escherichia coli K12 mutant JHU313 containing plasmid PhoU at 4 ug/ml after 48 hrs by disc diffusion method; procedure, shortened: as §4
Escherichia coli [15] = test: Antibacterial activity against Escherichia coli K12 containing PhoU mutant assessed as cell count in log phase at 3 ug/ml after 5 hrs; procedure, shortened: as §5

Structure (SMILES): CC1(C)S[C@@H]2[C@H](NC(=O)[C@H](N)c3ccccc3)C(=O)N2[C@H]1C(=O)O [AMPICILLIN]
- CFU (Escherichia coli [1]): 2 10^8/ml
- CFU (Escherichia coli [2]): 10 mL⁻¹
- CFU (Escherichia coli [3]): 2 10^9/ml
- CFU (Escherichia coli [4]): 7 10^6/ml
- CFU (Escherichia coli [5]): 1.5 10^9/ml
- CFU (Escherichia coli [6]): 1.8 10^9/ml
- inhibition zone (IZ) (Escherichia coli [7]): 40 mm
- CFU (Escherichia coli [8]): 1 10^3/ml
- CFU (Escherichia coli [9]): 7 10^3/ml

Structure (SMILES): CCn1cc(C(=O)O)c(=O)c2cc(F)c(N3CCNCC3)cc21 [NORFLOXACIN]
- CFU (Escherichia coli [10]): 4 10^9/ml
- CFU (Escherichia coli [11]): 1 10^8/ml
- CFU (Escherichia coli [12]): 0 mL⁻¹
- CFU (Escherichia coli [13]): 7 10^2/ml
- inhibition zone (IZ) (Escherichia coli [14]): 36 mm
- CFU (Escherichia coli [15]): 2 10^7/ml
